Data reported in ChEMBL document CHEMBL1131342, “Design, synthesis, and antiviral activity of alpha-nucleosides: D- and L-isomers of lyxofuranosyl- and (5-deoxylyxofuranosyl)benzimidazoles” (J Med Chem, 1998).

Legend:
[1] = tested on: Human alphaherpesvirus 1; test: Antiviral activity evaluated by their ability to inhibit the KOS strain of herpes simplex virus type-1 (HSV-1).ELISA was used
[2] = tested on: Human betaherpesvirus 5; test: Compound was evaluated for the Antiviral activity against the AD169 strain of HCMV virus.; type: functional, organism-based
Method in brief: (§1)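 HFF monolayers in 24-well dishes infected with about 100 pfu HCMV/cm² (Towne or AD169). After adsorption, compound in growth medium at four to eight concentrations, duplicate wells, 7 days at 37 °C. Crystal violet stain, microscopic plaques counted, percent reduction vs no drug. IC50 from regression on log concentration; ganciclovir control.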

[3] = tested on: KB; test: Compound was evaluated for the cytotoxicity by the inhibition of KB cell growth.; type: functional, cell-based; conditions: Homo sapiens
Method in brief: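 KB cells plated at 3000–5000 cells/well and incubated overnight. Compound added in quadruplicate at six to eight concentrations, 48 h at 37 °C under CO₂, spanning two population doublings. Ethanol fixation, 0.1% crystal violet stain, dye eluted with acidified ethanol, absorbance at 570 nm. IC50 by regression on log concentration; 2-acetylpyridine thiosemicarbazone control.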

[4] = species on record: Homo sapiens; test: Compound was evaluated for the cytotoxicity scored on HFF cells at time of HCMV plaque enumeration.; type: functional
Method in brief: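 Stationary HFF cells not affected by virus, inspected microscopically for visual cytotoxicity at the time of HCMV plaque counting (7 days, 37 °C). Duplicate experiments.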

[5] = tested on: Human betaherpesvirus 5; test: Compound was evaluated for its antiviral activity against HCMV virus using Yield reduction assay.
[6] = tested on: Human betaherpesvirus 5; test: Antiviral activity assayed by ability to inhibit Towne strain of HCMV virus; type: functional, organism-based
Method in brief: as §1

[7] = tested on: Human betaherpesvirus 5; test: Compounds was evaluated for the Antiviral activity against the AD169 strain of HCMV virus.; type: functional, organism-based
Method in brief: as §1

[8] = tested on: Human betaherpesvirus 5; test: Compound was evaluated for the Yield reduction assays on HCMV virus,; type: functional
Method in brief: (§2)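 HFF cells in 96-well plates inoculated with HCMV at moi 0.5–1 pfu/cell. Compound in duplicate at 100 to 0.14 μM (1:3 serial dilutions), 7 days at 37 °C, then one freeze–thaw. Progeny titred by serial 1:3 dilution onto fresh HFF monolayers with plaque counting. IC90 from linear regression vs log concentration; ganciclovir control.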

[9] = tested on: Human alphaherpesvirus 1; test: Antiviral activity against KOS strain of herpes simplex virus type-1 (HSV-1).ELISA was used
[10] = tested on: Human betaherpesvirus 5; test: Compound was evaluated for its antiviral activity by its ability to inhibit Towne strain of HCMV virus.The plaque assay was used; type: functional, organism-based
Method in brief: as §1

[11] = tested on: Human betaherpesvirus 5; test: Compound was evaluated for antiviral activity against HCMV virus using yield reduction assay.; type: functional
Method in brief: as §2

[12] = tested on: Human alphaherpesvirus 1; test: Antiviral activity evaluated by its ability to inhibit the KOS strain of herpes simplex virus type-1 (HSV-1).ELISA was used

Structure (SMILES)	IC50 [1] [µM]	IC50 [3] [µM]	IC50 [4] [µM]	IC90 [5] [µM]	IC50 ([6]; Human betaherpesvirus 5) [µM]	other results
OC[C@H]1O[C@H](n2c(Cl)nc3cc(Cl)c(Cl)cc32)[C@@H](O)[C@H]1O	90	> 100	> 100	> 100	18	IC50 ([2]; Human betaherpesvirus 5): 9 µM
C[C@H]1O[C@@H](n2c(Br)nc3cc(Cl)c(Cl)cc32)[C@H](O)[C@@H]1O	50	> 100	100	12	32	
CCCNc1nc2cc(Cl)c(Cl)cc2n1[C@@H]1O[C@H](C)[C@@H](O)[C@H]1O			> 100	2	10	
C[C@@H]1O[C@@H](n2c(Br)nc3cc(Cl)c(Cl)cc32)[C@H](O)[C@@H]1O	> 100	60	32	2	0.4	
CCCNc1nc2cc(Cl)c(Cl)cc2n1[C@@H]1O[C@H](CO)[C@@H](O)[C@H]1O	> 100	> 100	> 100	17	60	IC50 ([2]; Human betaherpesvirus 5): 32 µM
OC[C@H]1O[C@@H](n2c(Cl)nc3cc(Cl)c(Cl)cc32)[C@H](O)[C@@H]1O	> 100	> 100	190	3.4		IC50 [7]: 1.8 µM; IC50 ([2]; Human betaherpesvirus 5): 2.6 µM; IC50 [6]: 18 µM; IC90 [8]: 1.4 µM
OC[C@H]1O[C@H](n2c(Br)nc3cc(Cl)c(Cl)cc32)[C@@H](O)[C@H]1O (stereo in doubt; 4a)				0.8		IC50 [2]: 0.8 µM; IC50 [9]: > 100 µM; IC50 [10]: 2.8 µM
CNc1nc2cc(Cl)c(Cl)cc2n1[C@@H]1O[C@@H](CO)[C@@H](O)[C@H]1O	> 100	> 100	> 100		> 100	
CCCNc1nc2cc(Cl)c(Cl)cc2n1[C@@H]1O[C@@H](CO)[C@@H](O)[C@H]1O	> 100	> 100	> 100	19	> 100	IC50 ([2]; Human betaherpesvirus 5): 11 µM
CSc1nc2cc(Cl)c(Cl)cc2n1[C@@H]1O[C@H](CO)[C@@H](O)[C@H]1O	> 100	> 100	> 100	> 100	> 100	
CCCNc1nc2cc(Cl)c(Cl)cc2n1[C@@H]1O[C@@H](C)[C@@H](O)[C@H]1O	> 100	65	100	2.8	32	
CSc1nc2cc(Cl)c(Cl)cc2n1[C@@H]1O[C@@H](CO)[C@@H](O)[C@H]1O	> 100	> 100	> 100		> 100	
OC[C@H]1O[C@@H](n2c(S)nc3cc(Cl)c(Cl)cc32)[C@H](O)[C@@H]1O	> 100	> 100	> 100	> 100	> 100	
CNc1nc2cc(Cl)c(Cl)cc2n1[C@@H]1O[C@H](CO)[C@@H](O)[C@H]1O	> 100	> 100	> 100	> 100	> 100	
OC[C@H]1O[C@H](n2c(Br)nc3cc(Cl)c(Cl)cc32)[C@@H](O)[C@H]1O (stereo in doubt; 4b)		> 100	> 100		6	IC90 [11]: 65 µM; IC50 [2]: 4.2 µM; IC50 [12]: 50 µM
OC[C@@H]1O[C@@H](n2c(S)nc3cc(Cl)c(Cl)cc32)[C@H](O)[C@@H]1O	> 100	> 100	> 100	> 100	> 100	
Nc1nc2c(ncn2COC(CO)CO)c(=O)[nH]1 [GANCICLOVIR]		> 100	> 100			IC90 [8]: 1.6 µM
C[C@@H]1O[C@@H](n2c(Cl)nc3cc(Cl)c(Cl)cc32)[C@H](O)[C@@H]1O	20	60	32	0.2	0.2	
O=C(O)P(=O)(O)O [FOSCARNET]			> 100			
C[C@H]1O[C@@H](n2c(Cl)nc3cc(Cl)c(Cl)cc32)[C@H](O)[C@@H]1O	60	75	45	8	32	
